pIC50: −log10 of the molar value.
Columns and labels:
A549 = assay: Antiproliferative activity against human A549 cells after 48 hrs by CCK-8 assay; type: functional, cell-based; settings: A549, 48 h
Summary of the method: (§1)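 Cells seeded at 2-4 x 10^3 per well and grown overnight in 0.1 mL medium with 10% FBS at 37 °C under 5% CO2. Drugs were added on day 2 and cells incubated 48 h. CCK-8 was then added for 2 h at 37 °C and absorbance read at 450 nm. IC50 values were reported.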

[1] = biological target: T1, DNA topoisomerase 1 (Homo sapiens) (UniProt P11387); assay: (§2) Inhibition of recombinant human topoisomerase 1-mediated DNA relaxation expressed in Saccharomyces cerevisiae TopI null strain RS190 at 20 uM using negatively supercoiled pUC18 as substrate pretreated with enzyme for 15 mins followed by substrate addition measured after 3 mins by agarose gel electrophoresis
T1 sequence (whole entry): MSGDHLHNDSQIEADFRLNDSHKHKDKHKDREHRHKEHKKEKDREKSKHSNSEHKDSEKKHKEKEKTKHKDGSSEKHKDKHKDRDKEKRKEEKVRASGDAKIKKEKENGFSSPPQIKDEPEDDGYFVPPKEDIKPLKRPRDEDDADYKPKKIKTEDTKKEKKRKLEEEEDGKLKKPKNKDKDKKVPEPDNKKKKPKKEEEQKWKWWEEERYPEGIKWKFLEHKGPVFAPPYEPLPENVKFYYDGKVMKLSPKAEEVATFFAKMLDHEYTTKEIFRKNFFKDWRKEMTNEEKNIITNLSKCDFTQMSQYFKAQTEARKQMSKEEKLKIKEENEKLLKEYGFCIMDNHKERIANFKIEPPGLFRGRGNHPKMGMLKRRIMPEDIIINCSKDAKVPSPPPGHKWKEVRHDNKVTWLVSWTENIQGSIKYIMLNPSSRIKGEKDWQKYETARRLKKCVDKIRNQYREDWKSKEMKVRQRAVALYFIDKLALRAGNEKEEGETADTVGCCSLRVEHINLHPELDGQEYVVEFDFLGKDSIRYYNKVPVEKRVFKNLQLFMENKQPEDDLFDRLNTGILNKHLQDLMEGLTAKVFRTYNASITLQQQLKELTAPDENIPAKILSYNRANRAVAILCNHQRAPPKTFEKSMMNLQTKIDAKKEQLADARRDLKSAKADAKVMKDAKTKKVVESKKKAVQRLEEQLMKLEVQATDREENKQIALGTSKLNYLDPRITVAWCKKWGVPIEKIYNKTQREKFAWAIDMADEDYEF
Summary of the method: (§3)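 Human TopI was expressed from pHT143 (GAL promoter) in yeast RS190 and affinity-purified. Reactions used 110 ng/µL TopI and 0.5 µg supercoiled pUC18 in 20 µl buffer (20 mM Tris–HCl, 0.1 mM Na2EDTA, 10 mM MgCl2, 50 µg/mL acetylated BSA, 150 mM KCl, pH 7.5). Drug was mixed with enzyme before DNA was added, and reactions were stopped with SDS. Products were resolved on 1% agarose in TBE and stained with gel red.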

[2] = biological target: T1, DNA topoisomerase 1 (Homo sapiens); assay: as §2, with “80” for “20”, “15 secs” for “3 mins”; summary of the method: as §3
[3] = biological target: T1, DNA topoisomerase 1 (Homo sapiens); assay: as §2, with “60” for “20”; summary of the method: as §3
SK-OV-3 = assay: Antiproliferative activity against human SKOV3 cells after 48 hrs by CCK-8 assay; type: functional, cell-based; settings: SK-OV-3, 48 h; summary of the method: as §1
[4] = biological target: T1, DNA topoisomerase 1 (Homo sapiens); assay: as §2, with “80” for “20”, “1 min” for “3 mins”; summary of the method: as §3
MRC5 = assay: Antiproliferative activity against human MRC5 cells after 48 hrs by CCK-8 assay; type: cell-based; settings: MRC5, 48 h; summary of the method: as §1
HEK293 = assay: Antiproliferative activity against human HEK293 cells after 48 hrs by CCK-8 assay; settings: HEK293, 48 h
[5] = biological target: T1, DNA topoisomerase 1 (Homo sapiens); assay: as §2, with “40” for “20”; summary of the method: as §3
[6] = biological target: T1, DNA topoisomerase 1 (Homo sapiens); assay: as §2, with “10” for “20”; summary of the method: as §3
[7] = biological target: T1, DNA topoisomerase 1 (Homo sapiens); assay: as §2, with “80” for “20”; summary of the method: as §3

SMILES	pIC50 (A549)	inhibition [1]	inhibition [2]	inhibition [3]	pIC50 (SK-OV-3)	inhibition [4]	pIC50 (MRC5)	pIC50 (HEK293)	inhibition [5]	inhibition [6]	inhibition [7]
O=P(c1ccccc1)(c1ccccc1)c1cccc2c1N[C@H](c1ccccn1)C[C@@H]2c1ccccc1	5.42	19%	92%	34%	4.72	85%	< 4.30	4.83	24%	19%	76%
O=P(c1ccccc1)(c1ccccc1)c1cccc2c(-c3ccccc3)cc(-c3ccc(C(F)(F)F)cc3)nc12	5.99	–	31%	–	4.82	28%	< 4.30	4.71	–	–	28%
FC(F)(F)c1ccc([C@@H]2C[C@H](c3ccccc3)c3cccc(P(=S)(c4ccccc4)c4ccccc4)c3N2)cc1	6.66	–	20%	–	< 4.30	17%	< 4.30	< 4.30	–	–	17%
Fc1ccc([C@@H]2C[C@H](c3ccccc3)c3cccc(P(=S)(c4ccccc4)c4ccccc4)c3N2)cc1	6.57	–	41%	–	< 4.30	39%	< 4.30	< 4.30	–	–	37%
Fc1ccc(-c2cc(-c3ccc(F)cc3)c3cccc(P(=S)(c4ccccc4)c4ccccc4)c3n2)cc1	< 4.30	–	–	–	< 4.30	–	< 4.30	< 4.30	–	–	–
FC(F)(F)c1ccc([C@@H]2C[C@H](c3ccccc3)c3cccc(P(c4ccccc4)c4ccccc4)c3N2)cc1	4.79	–	61%	–	< 4.30	61%	< 4.30	< 4.30	–	–	59%
FC(F)(F)c1ccc(-c2cc(-c3ccccc3)c3cccc(P(=S)(c4ccccc4)c4ccccc4)c3n2)cc1	< 4.30	10%	81%	24%	< 4.30	81%	< 4.30	< 4.30	18%	8%	81%
O=P(c1ccccc1)(c1ccccc1)c1cccc2c1N[C@H](c1ccc(F)cc1)C[C@@H]2c1ccccc1	5.57	–	55%	–	4.62	50%	< 4.30	4.58	–	–	16%
Fc1ccc([C@H]2C[C@@H](c3ccc(F)cc3)Nc3c2cccc3P(=S)(c2ccccc2)c2ccccc2)cc1	7.52	17%	85%	19%	< 4.30	84%	< 4.30	< 4.30	17%	17%	75%
O=P(c1ccccc1)(c1ccccc1)c1cccc2c(-c3ccccc3)cc(-c3ccc(F)cc3)nc12	5.65	–	28%	–	5.09	28%	< 4.30	4.77	–	–	25%
O=P(c1ccccc1)(c1ccccc1)c1cccc2c(-c3ccc(F)cc3)cc(-c3ccc(F)cc3)nc12	5.42	–	50%	–	5.17	50%	< 4.30	4.90	–	–	13%
COc1ccc([C@@H]2C[C@H](c3ccc(C)cc3)c3cccc(P(c4ccccc4)c4ccccc4)c3N2)cc1	5.61	–	52%	–	< 4.30	52%	< 4.30	< 4.30	–	–	52%
Cc1ccc([C@H]2C[C@@H](c3ccc(F)cc3)Nc3c2cccc3P(c2ccccc2)c2ccccc2)cc1	6.60	28%	96%	53%	< 4.30	92%	< 4.30	< 4.30	52%	20%	92%
Cc1ccc([C@H]2C[C@@H](c3ccccc3)Nc3c2cccc3P(=O)(c2ccccc2)c2ccccc2)cc1	5.92	–	28%	–	< 4.30	25%	< 4.30	4.55	–	–	12%
Cc1ccc(-c2cc(-c3ccccc3)nc3c(P(=O)(c4ccccc4)c4ccccc4)cccc23)cc1	5.12	–	7%	–	4.76	7%	< 4.30	5.05	–	–	5%
COc1ccccc1[C@@H]1C[C@H](c2ccccc2)c2cccc(P(=O)(c3ccccc3)c3ccccc3)c2N1	6.68	–	–	–	< 4.30	–	< 4.30	4.79	–	–	–
COc1ccccc1-c1cc(-c2ccccc2)c2cccc(P(=O)(c3ccccc3)c3ccccc3)c2n1	5.51	–	90%	–	4.88	83%	< 4.30	4.62	–	–	63%
S=P(c1ccccc1)(c1ccccc1)c1cccc2c(-c3ccccc3)cc(-c3ccccc3)nc12	< 4.30	–	75%	–	< 4.30	60%	< 4.30	< 4.30	–	–	24%
O=P(c1ccccc1)(c1ccccc1)c1cccc2c1N[C@H](c1cccc3ccccc13)C[C@@H]2c1ccccc1	5.45	–	63%	–	< 4.30	63%	< 4.30	< 4.30	–	–	45%
O=P(c1ccccc1)(c1ccccc1)c1cccc2c1N[C@H](c1ccc(C(F)(F)F)cc1)C[C@@H]2c1ccccc1	6.30	–	61%	–	< 4.30	56%	< 4.30	4.55	–	–	16%
Fc1ccc([C@@H]2C[C@H](c3ccccc3)c3cccc(P(=S)(c4ccccc4)c4ccccc4)c3N2)cc1F	7.10	–	57%	–	< 4.30	50%	< 4.30	< 4.30	–	–	49%
O=P(c1ccccc1)(c1ccccc1)c1cccc2c1N[C@H](c1ccccc1)C[C@@H]2c1ccccc1	5.76	–	52%	–	< 4.30	50%	< 4.30	< 4.30	–	–	21%
O=P(c1ccccc1)(c1ccccc1)c1cccc2c(-c3ccccc3)cc(-c3ccccn3)nc12	5.53	–	58%	–	4.76	52%	< 4.30	4.92	–	–	11%
O=P(c1ccccc1)(c1ccccc1)c1cccc2c(-c3ccccc3)cc(-c3cccc4ccccc34)nc12	5.20	–	89%	–	< 4.30	87%	< 4.30	4.26	–	–	65%
O=P(c1ccccc1)(c1ccccc1)c1cccc2c(-c3ccccc3)cc(-c3ccccc3)nc12	5.92	–	57%	–	4.84	57%	< 4.30	4.86	–	–	8%
O=P(c1ccccc1)(c1ccccc1)c1cccc2c1N[C@H](c1ccc(F)cc1)C[C@@H]2c1ccc(F)cc1	6.60	–	54%	–	4.75	50%	< 4.30	4.62	–	–	45%

From ChEMBL document CHEMBL4196061, “Novel topoisomerase I inhibitors. Syntheses and biological evaluation of phosphorus substituted quinoline derivates with antiproliferative activity” (Eur J Med Chem, 2018)
